Results from ChEMBL document CHEMBL1132334, “Discovery of 1,6-naphthyridines as a novel class of potent and selective human cytomegalovirus inhibitors” (J Med Chem, 1999).
Converted amounts (≈) assume the structure as drawn.

Experiments:
[1] = tested on: Hs68; experiment: Cytotoxicity in the human fibroblast Hs 68 cell line; assay type: functional
How it was run: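 Hs68 fibroblasts plated at 1000 cells/well and incubated overnight. Medium then replaced with compound, six serial 2-fold dilutions (3.2-100 µg/mL) in triplicate, for 72 h. Proliferation read by [³H]thymidine uptake with scintillation counting and expressed as percent of untreated control; CC50 is the concentration giving 50% inhibition.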

[2] = tested on: Human betaherpesvirus 5; experiment: Anti-HCMV activity in the human fibroblast Hs 68 cell line; assay type: functional, organism-based; conditions: Human betaherpesvirus 5, Hs68
How it was run: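 Hs68 human fibroblasts infected with HCMV strain AD169 at MOI 0.001, with or without compound, incubated 7 days. Plaques then counted under the microscope. Mean of duplicate values, experiments done at least twice.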

[3] = tested on: Hs68; experiment: Cytotoxicity in the Hs 68 cell line; assay type: functional; conditions: Homo sapiens

With `CC(C)Oc1ccccc1CNC(=O)c1ccc2cncc(Cl)c2n1` the CC50 [1] was 6 µg/mL (≈ 16.9 µM) and the IC50 [2] was 0.03 µg/mL (≈ 0.0843 µM).
With `COc1cccc(CNC(=O)c2ccc3cnccc3n2)c1` the CC50 [3] was 100 µg/mL (≈ 341 µM) and the IC50 [2] was 2.1 µg/mL (≈ 7.16 µM).
`COc1ccc(CNC(=O)c2ccc3cnccc3n2)cc1` gave a CC50 [3] of 50 µg/mL (≈ 170 µM) and an IC50 [2] of over 50 µg/mL.
`O=C(NCc1ccccc1)c1ccc2cnccc2n1` showed a CC50 [1] of 71 µg/mL (≈ 270 µM) and an IC50 [2] of 1 µg/mL (≈ 3.8 µM).
Compound `CC(C)Oc1ccccc1CNC(=O)c1ccc2cncc(Br)c2n1` has a CC50 [1] of 9 µg/mL (≈ 22.5 µM) and an IC50 [2] of 0.15 µg/mL (≈ 0.375 µM).
Compound `CC(C)Oc1cccc(CNC(=O)c2ccc3cnccc3n2)c1` has a CC50 [1] of 8.4 µg/mL (≈ 26.1 µM) and an IC50 [2] of 3.6 µg/mL (≈ 11.2 µM).
Compound `O=C(NCc1ccc(Br)cc1)c1ccc2cnccc2n1` has a CC50 [1] of 10 µg/mL (≈ 29.2 µM) and an IC50 [2] of over 10 µg/mL.
For `O=C(Nc1ccccc1)c1ccc2cnccc2n1`, the CC50 [3] was 50 µg/mL (≈ 201 µM) and the IC50 [2] was 50 µg/mL (≈ 201 µM).
Compound `CC[C@@H](C)Oc1ccccc1CNC(=O)c1ccc2cnccc2n1` has a CC50 [1] of 0.1 µg/mL (≈ 0.298 µM) and an IC50 [2] of 0.003 µg/mL (≈ 0.00894 µM).
With `CC(C)(C)Oc1ccccc1CNC(=O)c1ccc2cnccc2n1` the CC50 [1] was 4.4 µg/mL (≈ 13.1 µM) and the IC50 [2] was 0.04 µg/mL (≈ 0.119 µM).
For `O=C(NCc1ccccc1Br)c1ccc2cnccc2n1`, the CC50 [1] was 100 µg/mL (≈ 292 µM) and the IC50 [2] was 0.7 µg/mL (≈ 2.05 µM).
In the case of `CC[C@H](C)Oc1ccccc1CNC(=O)c1ccc2cnccc2n1`, the CC50 [1] is reported as 3.1 µg/mL (≈ 9.24 µM) and the IC50 [2] is reported as 0.03 µg/mL (≈ 0.0894 µM).
In the case of `C=Cc1cncc2ccc(C(=O)NCc3ccccc3OC(C)C)nc12`, the CC50 [1] is reported as 17 µg/mL (≈ 48.9 µM) and the IC50 [2] is reported as 0.003 µg/mL (≈ 0.00864 µM).
For `O=C(NCCc1ccccc1)c1ccc2cnccc2n1`, the CC50 [1] was 5 µg/mL (≈ 18 µM) and the IC50 [2] was 0.78 µg/mL (≈ 2.81 µM).
Compound `O=C(NCc1cccc(Br)c1)c1ccc2cnccc2n1` has a CC50 [1] of 50 µg/mL (≈ 146 µM) and an IC50 [2] of 2.2 µg/mL (≈ 6.43 µM).
Work on `COc1ccccc1CCNC(=O)c1ccc2cnccc2n1` yielded a CC50 [3] of 17 µg/mL (≈ 55.3 µM) and an IC50 [2] of 6 µg/mL (≈ 19.5 µM).
`Cc1cncc2ccc(C(=O)NCc3ccccc3OC(C)C)nc12` was tested, and the CC50 [1] was 3 µg/mL (≈ 8.94 µM) and the IC50 [2] was 0.0004 µg/mL (≈ 0.00119 µM).
Compound `CC(C)Oc1ccccc1CNC(=O)c1ccc2cnccc2n1` has a CC50 [1] of 2.5 µg/mL (≈ 7.78 µM) and an IC50 [2] of 0.005 µg/mL (≈ 0.0156 µM).
Work on `COc1ccccc1CNC(=O)c1cc(C)c2cnccc2n1` yielded a CC50 [1] of 8 µg/mL (≈ 26 µM) and an IC50 [2] of 11 µg/mL (≈ 35.8 µM).
`Nc1nc2c(ncn2COC(CO)CO)c(=O)[nH]1` [GANCICLOVIR] was tested, and the CC50 [3] was 12.5 µg/mL (≈ 49 µM) and the IC50 [2] was 0.3 µg/mL (≈ 1.18 µM).
